Most compounds without a hit are left out; they make up all but 3.8% or so of the library.
GPR7 antag: human neuropeptides B/W receptor 1 antagonism; inhibition, % at 4.4 µM; P48145; GPR7-expressing cells, fluorescence antagonist assay; AID 1861; hit rate 1.1% among 290,000; in the data active = inhibition above about 16%, passing the limit was not always enough;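 also: cells stimulated with the agonist NPW; 0% = agonist with vehicle and 100% = vehicle without agonist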
MPTP block: inhibitors of mitochondrial permeability transition pore. AID 602449. isolated mouse mitochondria, Ca2+ swelling absorbance, 30 min. inhibition, % at 10 µM. hit rate 1.4% among 360,000;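 active = inhibition of 50% or more, scaled per plate between neutral and stimulator controls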;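 also: 0% = DMSO wells given calcium and 100% = 1 mM EGTA wells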
OX1R antag-1: antagonists of human orexin 1 receptor | CHO/OX1R cells, Fluo-8 calcium fluorescence, orexin A | O43613 | inhibition, % at 5 µM | hit rate 0.43% among 330,000 | AID 434989;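 active = inhibition above its plate's threshold, mean inhibition of all tested compounds on the plate plus 3 SD, cut at about 37% in these data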;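 also: 0% = orexin A challenge wells and 100% = SB-334867-A antagonist wells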
Target sequence (O43613 whole entry, looked up): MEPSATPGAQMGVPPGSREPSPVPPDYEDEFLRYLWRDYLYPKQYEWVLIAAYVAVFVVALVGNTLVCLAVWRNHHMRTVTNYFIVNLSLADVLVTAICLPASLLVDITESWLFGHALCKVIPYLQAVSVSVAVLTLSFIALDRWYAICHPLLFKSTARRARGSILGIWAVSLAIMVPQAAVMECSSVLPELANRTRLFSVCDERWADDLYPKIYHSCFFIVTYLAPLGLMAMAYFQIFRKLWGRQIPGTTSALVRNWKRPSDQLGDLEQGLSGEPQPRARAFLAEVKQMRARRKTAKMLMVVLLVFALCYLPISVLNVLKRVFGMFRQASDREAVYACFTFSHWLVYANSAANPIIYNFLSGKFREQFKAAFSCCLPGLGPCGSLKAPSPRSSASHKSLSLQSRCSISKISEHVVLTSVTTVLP
OX1R antag-2: antagonists of human orexin 1 receptor (OX1R). O43613. OX1R-expressing cells, FRET antagonist read-out. inhibition, % at 6.6 µM. hit rate 1.8% among 330,000; in the data active = inhibition mostly above about 38%, no sharp cut-off; inactive = mostly below about 40%;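 also: 0% = agonist challenge alone and 100% = reference antagonist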
CHO parental Ca: counter-screen: ATP calcium response change in parental CHO cells; parental CHO-K1, ATP-induced calcium, Fluo-8 fluorescence; inhibition, % at 5.6 µM; hit rate 0.63% among 330,000; AID 463079;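 active = inhibition above that plate's mean sample inhibition plus 3 SD, cut at about 26% in these data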;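 also: 0% = ATP-challenged DMSO wells and 100% = DMSO wells without ATP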
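Material – parental CHO cells · Reagent – ATP stimulus · Compound – single nominal dose of 5.6 µM per compound · Detection – Fluo-8 fluorescence · Read-out basis – percent inhibition of calcium signal · Controls – ATP-challenged DMSO wells low, unchallenged DMSO wells high · Repeats – no replicates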
Active calls of the source: *; · = not tested or not shown.

SMILES | GPR7 antag | MPTP block | OX1R antag-1 | OX1R antag-2 | CHO parental Ca
O=C(Oc1cccc(F)c1)c1ccc2c(=O)n3c(nc2c1)CCC3 | · | 1 | -20 | 15 | -5
COc1cccc(-n2c(C)cc(/C=C3/C(=N)N4C(=NC3=O)SN=C4S(C)(=O)=O)c2C)c1 | 11 | 12 | 11 | 40 | -6
COc1ccc(C)cc1NC(=O)c1nn(-c2ccccc2)cc1OC | -19 | 1 | 17 | 48* | -17
COC(=O)NC(NC(=S)Nc1ccccc1OC)C(Cl)(Cl)Cl (stereo not given) | -2 | 1 | -13 | 32 | -2
Cc1nn(C)c(C)c1Nc1ccc(N2C(=O)C3CC=CCC3C2=O)cc1[N+](=O)[O-] (stereo not given) | -12 | 13 | -5 | 40 | 3
c1ccc(-c2cc3cc4c(cc3cn2)OCO4)cc1 | · | 1 | 39 | 72* | -20
O=[N+]([O-])c1cc(NCCO)c(N2CCCCCC2)c2nonc12 | -6 | 0 | -21 | 46* | -4
OC(CNc1ccccc1)COc1ccc(OCC(O)CNc2ccccc2)cc1 (stereo not given) | 24 | 5 | 40 | 40 | 50*
Cc1cc(Cl)nc(Cl)c1C(=O)NCc1ccc(Cl)cc1 | -12 | -1 | -13 | 0 | -6
CC(=O)c1c(C)[nH]c(C(=O)CSc2nc3ccccc3n2C)c1C | 9 | 4 | 78* | 108* | 51*
CC(C)(C)C(O)C(Cc1ccccc1Cl)n1cncn1 (stereo not given) | 8 | 1 | -9 | 9 | -3
CCc1ccc(-c2cc(C)no2)cc1S(=O)(=O)N1CCOc2ccccc21 | -5 | 3 | -27 | 49* | -19
O=C(CCN1C(=O)/C(=C/c2ccccc2)SC1=S)NCCc1ccc(O)cc1 | 1 | 11 | -13 | 38 | -6
CCOC(=O)C1CCN(S(=O)(=O)CCNC(=O)c2cccc(OC)c2)CC1 | · | -1 | -19 | 5 | -6
COc1ccc(OC)c(Nc2cc(C)c3ccccc3n2)c1 | 21 | 1 | -22 | 11 | -28
COc1ccc(CC(=O)Nc2cccc(-c3nnc(-c4ccc(C)cc4)o3)c2)cc1OC | -9 | 33 | -30 | 26 | -9
CC1CCN(C(=O)CN(c2ccccc2)S(=O)(=O)N(C)C)CC1 | 21* | 0 | -31 | 13 | -24
O=C(O)CNc1nc(Cl)ccc1[N+](=O)[O-] | -12 | -2 | -10 | 64* | -1
COc1cc(/C=C2\SC(=S)NC2=O)ccc1OS(=O)(=O)c1ccccc1 | -6 | · | 10 | 80* | 11
O=C(O)c1ccccc1NC(=O)C(c1ccccc1)c1ccccc1 | · | 2 | -1 | 7 | -6
COc1ncnc2sc(-c3ccccc3)cc12 | -6 | 0 | -21 | 0 | 0
CCCCn1c(N)c(N(CC(C)C)C(=O)CSCC(=O)Nc2ccc(OC)cc2)c(=O)[nH]c1=O | · | 0 | 5 | 12 | -18
CCOc1ccc(CCNC(=O)CS(=O)Cc2nc(-c3ccc(OC)cc3)oc2C)cc1OCC (stereo not given) | -17 | 0 | 3 | 50* | -24
COc1ccccc1C(=O)NCC(c1ccco1)N1CCc2ccccc21 (stereo not given) | · | -1 | -35 | 15 | -36
COc1ccc(-c2nc(C#N)c(NCCN(C)C)o2)cc1 | 3 | 0 | -18 | 6 | -14
SMILES | GPR7 antag | MPTP block | OX1R antag-1 | OX1R antag-2 | CHO parental Ca
O=C1N=C(O)CN1/N=C/c1ccc(-c2ccc([N+](=O)[O-])cc2)o1 | · | · | -13 | 59* | -20
CC(=O)CS(=O)(=O)c1ccc(Oc2ccc(S(=O)(=O)CC(C)=O)cc2)cc1 | 3 | 0 | 11 | 4 | 10
COc1ccc(/C=N/NC(=O)CCn2c3ccccc3c3ccccc32)cc1OC | -3 | -2 | 7 | 59* | -19
CC(=O)N/C(=C/c1ccc2c(c1)OCO2)C(=O)NCC(=O)O | -12 | 0 | -8 | 11 | 4
COCC1CCN(Cc2cn[nH]c2-c2ccc(OC)c(F)c2)C1 (stereo not given) | 3 | 3 | -18 | 2 | 0
COc1ccc(OC2CCN(S(=O)(=O)c3ccc(OC)cc3)CC2)cc1 | 34 | 0 | 27 | 0 | 36*
Cc1cc([N+](=O)[O-])cc(C)c1OCC(=O)N/N=C/c1ccc(OC(=O)c2ccccc2Br)cc1 | -2 | 1 | -6 | -7 | -5
CN(C(=O)COC(=O)c1cc2ccccc2oc1=O)C1CCCCC1 | · | 0 | -20 | 28* | -10
CC[n+]1c(/C=C/c2ccc(OC)c(OC)c2)ccc2ccccc21 | -8 | 0 | -23 | 65* | -4
Cc1c(-n2c(O)c(C3=c4ccccc4=NC3=O)sc2=O)c(=O)n(-c2ccccc2)n1C | -8 | 0 | -13 | 15 | -6
CC(C)C1C(C#N)=C(N)Oc2n[nH]c(-c3ccc4ccccc4c3)c21 (stereo not given) | -8 | 2 | 42 | -4 | 34*
COc1ccc(Br)c(Cn2c(C)c(C(=O)NCc3ccccc3C(F)(F)F)sc2=O)c1 | · | 2 | · | · | ·
O=C(/C=C/c1ccccc1)Nc1cccnc1 | -1 | -1 | 10 | 13 | 0
O=C(N/N=C/c1cc2ccccc2[nH]1)c1ccccc1Cl | -6 | 0 | -12 | 6 | 1
CSCC[C@H](N)C(=O)N1CCC(C(=O)N[C@H](C(=O)NCc2ccccc2F)C(C)C)CC1 | -8 | -1 | -12 | 8 | -10
COc1ccccc1N1C(=O)C=C(Sc2nc(C)cc(C)n2)C1=O | -18 | 12 | -17 | 3 | -17
CC1CN(C(=S)NC(=O)c2ccc([N+](=O)[O-])cc2)CC(C)O1 (stereo not given) | -4 | 0 | -11 | 120* | -6
CNc1nc(NCCCN2CCCC2=O)c2sccc2n1 | · | -1 | · | · | ·
COc1cccc(OC)c1C(=O)Nc1cc(Cl)ccc1N1CCOCC1 | -9 | 0 | -6 | 53* | -41
COc1cc2nc(C)sc2cc1SC | -5 | 0 | -9 | 37 | -10
COC(=O)CCCN1C(=O)c2cccc3cccc(c23)C1=O | -5 | 0 | -23 | 33 | -15
O=C(c1ccc([N+](=O)[O-])cc1[N+](=O)[O-])N1CCN(C(=O)C2CCCO2)CC1 (stereo not given) | · | 0 | -6 | 34* | -4
Cc1cccc(CN2CCN(C3CN(Cc4cn(Cc5cccc(Cl)c5)nn4)S(=O)(=O)C3)CC2)c1 (stereo not given) | · | -1 | · | · | ·
COc1ccccc1OCC(=O)Nc1cccc(-c2nnc(-c3ccco3)o2)c1 | 5 | -1 | -18 | 46* | -15
C[C@@H](C(=O)NCc1c(F)cccc1Cl)N1C(=O)N2CCc3c([nH]c4ccccc34)[C@@]2(C)C1=O | 7 | 0 | 22 | 67* | -7
SMILES | GPR7 antag | MPTP block | OX1R antag-1 | OX1R antag-2 | CHO parental Ca
CCNC(=O)CC1C(=O)N(c2ccc(F)cc2)C(=O)N1CCc1ccc(OC)cc1 (stereo not given) | -12 | 0 | -12 | 1 | -17
Cc1c(Cl)c([N+](=O)[O-])nn1CC(=O)NC(C)C1CC2CCC1C2 (stereo not given) | 19 | 2 | -23 | 42 | -12
Cc1c(C(=O)Nc2ccc3c(c2)OCCO3)sc2nc(-c3ccccc3)cn12 | 7 | 9 | 68* | 66* | 46*
CCN(CC)c1ccc(CNc2ccc3c(c2)ncn3CC)cc1 | -19 | · | 0 | -9 | 46*
NC(=O)NCC(c1ccccc1)C1CCCCC1 (stereo not given) | -17 | 0 | 3 | 8 | -8
CC(C)(C)c1ccc(C(=O)N2CCN(S(=O)(=O)c3ccc(Br)s3)CC2)cc1 | · | 1 | -28 | 5 | -17
